Granule exo inh – blocks lytic granule exocytosis; TALL-104 LAMP-1 surface exposure, flow cytometry; cells stimulated with thapsigargin and PMA; inhibition, % at 10 µM; hit rate 0.66% among 360,000; AID 651702;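 active = inhibition above about 55%, limit read from the data; inconclusive = no clear call, values can overlap the other calls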
H9c2 protect – myocardial damage modulation in H9c2 cells; H9c2 cardiomyocytes, H2O2 injury protection, ATPLite, 2 h; protection from H2O2 cell death, % at 20 µM; hit rate 0.63% among 360,000;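 active = compounds giving at least 50% protection of heart cells from peroxide-induced death in the single-dose screen, raw or plate-pattern-corrected value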
HNF4A DNA FP – change in binding of human HNF4 alpha to DNA. P41235. HNF4a-FITC DNA binding, fluorescence polarization, 1 h. activity change, % at 10 µM. hit rate 0.3% among 360,000; in the data active = activity change above about 30%, passing the limit was not always enough
Target sequence (P41235 whole entry, looked up): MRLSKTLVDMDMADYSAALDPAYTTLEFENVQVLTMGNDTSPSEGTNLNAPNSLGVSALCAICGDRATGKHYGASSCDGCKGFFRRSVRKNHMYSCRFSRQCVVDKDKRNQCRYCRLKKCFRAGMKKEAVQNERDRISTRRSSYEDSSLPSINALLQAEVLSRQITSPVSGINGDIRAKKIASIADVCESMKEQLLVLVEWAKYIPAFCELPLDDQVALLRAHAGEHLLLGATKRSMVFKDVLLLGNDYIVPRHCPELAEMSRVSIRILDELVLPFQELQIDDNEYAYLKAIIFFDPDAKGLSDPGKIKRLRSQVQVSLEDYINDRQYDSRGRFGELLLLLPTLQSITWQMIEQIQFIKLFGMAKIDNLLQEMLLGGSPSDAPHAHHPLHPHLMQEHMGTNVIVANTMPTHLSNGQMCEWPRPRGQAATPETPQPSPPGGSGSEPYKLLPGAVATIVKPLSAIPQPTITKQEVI
DSG3 Ab inh – blocks pemphigus antibody binding to human desmoglein-3 | P32926 | DSG3-coupled beads, scFv-anti-DSG3-GFP binding, flow cytometry; active compounds read low | binding (percent of control), % at 10 µM | hit rate 0.48% among 310,000;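 active = binding more than 3 SD below its plate's average and above zero; inconclusive = below that plate limit but binding exactly zero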;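 also: hits lower antibody fragment binding to DSG3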
SENP1 inh – blocks the human SENP1 SUMO protease catalytic domain; Q9P0U3; recombinant SENP1 catalytic domain, CyPet-SUMO1-YPet FRET cleavage; inhibition, % at 10 µM; hit rate 0.21% among 360,000;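 active = inhibition at least 30% at 10 µM, raw YFP signal under a set limit, fluorescence ratio 0.5 to 1.5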
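Compound: 10 µM single point, 0.5% DMSO; Test system: hSENP1 catalytic domain, recombinant; Timing: 50 min reaction at room temperature; Technique: FRET, CFP and YFP emission; Control set: no-enzyme wells low, DMSO-plus-enzyme wells high control.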
Myeloid diff MLP – promotes myeloid progenitor differentiation. ER-HoxA9 myeloid progenitors, lysozyme-GFP differentiation, flow cytometry. calls only at 10 µM. hit rate 1% among 360,000. AID 624256;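 active = normalized GFP-positive differentiation at or above the plate's own cutoff, the solvent-only control mean plus 3 SD; inconclusive = no clear call, values can overlap the other calls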;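 also: cells exposed to compound for four days before flow analysis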
Each line names hits and unclear results; the compound was inactive in the other large screens. Only some compounds are listed: those with a hit (about 3% of all), similar ones and a draw of the others.

Cc1cc(C)cc(OCC(=O)Nc2cccc(-c3nc4ncccc4o3)c2)c1	H9c2 protect 101.7
Cc1[nH]n(-c2ccc(F)cc2)c(=O)c1C=Nc1ccc(S(=O)(=O)N(C)C)cc1	none
CON(C)S(=O)(=O)c1cccc(C(=O)N(CC(=O)Nc2ccccc2C(F)(F)F)Cc2ccco2)c1	none
COc1ccc(C(=O)Nc2cccc(/C(C)=N/NC(=O)c3ccc([N+](=O)[O-])cc3)c2)cc1OC	Myeloid diff MLP active
COC(=O)COc1cccc2c(=O)n(CC(=O)Nc3ccc4c(c3)OCCO4)ccc12	DSG3 Ab inh 51
O=C(/C=C/c1ccc(F)cc1)Nc1cc(S(=O)(=O)N2CCOCC2)ccc1N1CCCC1	none
COc1cccc(CC(=O)Nc2nc(-c3cc(OC)ccc3OC)cs2)c1	none
COc1cc(CNc2ccc3[nH]c(=O)[nH]c3c2)cc(Br)c1OCc1ccc(F)cc1	Myeloid diff MLP active
CC(C)COc1ccc(-c2nnc(-c3ccco3)o2)cc1	none
Cc1ccc(S(=O)(=O)Nc2ccc3c(c2)C(=O)N([C@H](C)CO)C[C@H](C)[C@@H](CN(C)C(=O)Nc2ccc(C(F)(F)F)cc2)O3)cc1	Myeloid diff MLP active
CC(=O)Nc1ccc(S(=O)(=O)N(Cc2ccco2)Cc2cc3ccccc3[nH]c2=O)cc1	H9c2 protect 58
CCOc1ccc(/C=N/NC(=O)c2cccc3ccccc23)c(OCC)c1	none
CCc1nc2sc(C#N)c(N)c2c2c1CCCC2	none
C/C(=N\Nc1ccc([N+](=O)[O-])cc1)c1ccc(O)cc1	HNF4A DNA FP 50.8 (no result: DSG3 Ab inh)
CNc1nc(-c2ccccn2)nnc1-c1ccccc1	H9c2 protect 52
C[C@H](CO)N1C[C@H](C)[C@@H](CN(C)S(=O)(=O)c2cn(C)cn2)Oc2ccc(NC(=O)Nc3ccccc3)cc2C1=O	none
Nc1ccc(C(=O)N/N=C\C=C\c2ccc([N+](=O)[O-])cc2)cc1	DSG3 Ab inh 44
COC(=O)c1ccccc1NC(=O)CCCn1nc([N+](=O)[O-])c(Br)c1C	none
CCN(CCNC(=O)C1CCN(Cc2nc(-c3ccc(Cl)cc3)oc2C)CC1)c1ccccc1	HNF4A DNA FP 63
COc1cccc(CN2CCN(CCc3ccccc3)C(CCO)C2)c1OC (centres undefined)	Myeloid diff MLP active
CCCn1c(SCC(=O)c2c[nH]c3ccccc23)nnc1-c1ccncc1	Myeloid diff MLP active
O=S(=O)(c1cccc2cccc(Cl)c12)N1CCCC1	none (no result: DSG3 Ab inh)
O=C(NC1CCC(O)CC1)c1cccc2cccnc12 (centres undefined)	none (no result: DSG3 Ab inh)
Cc1ccc(Cl)cc1N1CCN(S(=O)(=O)c2c(C(=O)N3CCOCC3)c(C)n(C)c2C)CC1	Myeloid diff MLP active
CC(=O)c1c(C)nn(-c2ccccc2)c1C	none (no result: DSG3 Ab inh)
CCN(CC)C(=O)N1CCc2ccccc21	none
CC(C)(C)c1cc(C(=O)N/N=C/c2ccccc2O)n(-c2ccccc2)n1	H9c2 protect 51, Myeloid diff MLP inconclusive (no result: DSG3 Ab inh)
Cc1cnc(C(=O)OC(C)C(=O)NC2CCCc3ccccc32)cn1 (centres undefined)	none
CN1C(=O)Cc2cc(S(=O)(=O)N3CCN(c4cccc(C(F)(F)F)c4)CC3)ccc21	none
CC1CC(C)CN(S(=O)(=O)c2cccc3nsnc23)C1 (centres undefined)	DSG3 Ab inh inconclusive
COc1ccc(S(=O)(=O)N(CC(=O)NCc2cccnc2)c2ccc(C)cc2)cc1OC	none
O=C1C=CC2(C=C1)O[C@H](Cc1ccccc1)[C@@H](Cc1ccccc1)O2	Granule exo inh 98, Myeloid diff MLP active
CCc1ccc(CNC(=O)C(=O)NCC2CCCO2)cc1 (centres undefined)	none
COc1ccc(COC(=O)c2cccc(S(=O)(=O)N3CCCC3)c2)cc1F	none
O=S(=O)(NCCN1CCOCC1)c1ccc2ccccc2c1	none
Clc1ccc(C(Cn2ccnc2)OCc2c(Cl)cccc2Cl)c(Cl)c1 (centres undefined)	Myeloid diff MLP active
Cc1[nH]c2c(C)cccc2c1CCNC(=O)c1ccc2c(c1[N+](=O)[O-])C(=O)c1ccccc1C2=O	none
Cc1cccc(C(=O)NC2CC3CCCC(C2)N3C(=O)Nc2ccccc2)c1 (centres undefined)	none (no result: DSG3 Ab inh)
Nc1nc(SCC(=O)c2cccs2)n[nH]1	HNF4A DNA FP 38.7
CCCCn1c(CN2CCN(c3ccccc3)CC2)nc2c1c(=O)n(C)c(=O)n2C	none
Nc1ccccc1C(=O)NN=Cc1cccnc1	none (no result: DSG3 Ab inh)
Cc1nc2c(-c3ccc(F)cc3)c(C)nn2c(C)c1CCC(=O)Nc1ccccc1	none
CC(=O)N1CCc2[nH]c3ccc(C)cc3c2C1	none
O=S(=O)(c1ccc(NC(=S)Nc2ccc(OC(F)F)cc2)cc1)N1CCOCC1	Myeloid diff MLP active
CC(C)(C)c1ccc(OCCCC(=O)NC2=NCCS2)cc1	DSG3 Ab inh -19
COC(=O)c1ccccc1NC(=O)N1CCN(c2ccc(OC)cc2)CC1	none
C/C=C(\C)C(=O)Nc1cccc(C2=NOC3(C2)C[C@@H](C(N)=O)N(C(=O)/C(C)=C/C)C3)c1 (some centres undefined)	none
Cc1ccc(S(=O)(=O)Nc2cc(C(C)C)c(O)cc2C)cc1	Myeloid diff MLP active
COC(CNC(=O)c1ccc(CS(=O)(=O)c2ccc(C)cc2)o1)OC	Myeloid diff MLP active
CCOc1ccc(NC(=O)c2cc3c(=O)n(C)c4ccccc4c3n2C)cc1	H9c2 protect 66
CCOC(=O)c1n[nH]c(=O)c2ccccc12	none
N#CC/C(N)=N/Nc1nc2ccccc2nc1Cc1ccccc1	none
CC(C)(C)c1ccc(C2C(C#N)=C(N)Oc3n[nH]c(-c4cccnc4)c32)cc1 (centres undefined)	DSG3 Ab inh 14.8
COc1cc2c(cc1OC)CN(c1ccc(F)cc1[N+](=O)[O-])CC2	none
COC(=O)c1ccccc1NC(=O)CSc1nc(N)cc(=O)[nH]1	DSG3 Ab inh 56
Cc1cccc(NC(=O)[C@H](Cc2ccccc2)NC(=O)OCc2ccccc2)c1	DSG3 Ab inh -3.4
CC(=O)C1=C(c2cccc([N+](=O)[O-])c2)N(C(C)=O)n2c(C)nnc2S1	Granule exo inh 56
C=CCn1c(O)c(C2=c3ccccc3=NC2=O)s/c1=N/c1nccs1	DSG3 Ab inh 81
O=C1c2ccccc2NC(c2ccccc2)N1Cc1ccccc1 (centres undefined)	none
O=C(NCc1ccc(F)cc1F)[C@@H]1CCCN1C(=O)[C@@H]1CCCN1C(=O)c1ccccc1	none (no result: H9c2 protect, DSG3 Ab inh)
Nc1nc(N)c2nc(-c3ccccc3)c(N)nc2n1	Myeloid diff MLP active
O=C(CCNC(=O)C1CCN(S(=O)(=O)c2ccccc2)CC1)NCc1cccc(C(F)(F)F)c1	HNF4A DNA FP 38
CCCCOC(=O)CSc1nc(N)c(C#N)c(-c2ccc(OCC)cc2)c1C#N	DSG3 Ab inh 80.1

Source: PubChem
